Measured values taken from ChEMBL document CHEMBL1142436, “Design and synthesis of 4-substituted indolo[3,2-e][1,2,3]triazolo[1,5-a]pyrimidine derivatives with antitumor activity” (2008).

Experiments:
Assay type in all cases: functional
A498 = experiment: Growth inhibition of human A498 cells after 48 hrs; conditions: A498, 48 h
Procedure, shortened: (§1)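 NCI ~60-line screen. Cells were grown in RPMI 1640 with 5% FBS and 2 mM L-glutamine and plated at 5000–40000 cells/well. After a 24 h preincubation, five drug concentrations from DMSO stocks were added for 48 h at 37 °C. Cells were TCA-fixed, stained with SRB and read at 515 nm. GI50 was taken from time-zero and control absorbances and reported as pGI50.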

[1] = Growth inhibition of human HS578T cells after 48 hrs; conditions: Hs-578T; procedure, shortened: as §1
SNB-19 = experiment: Growth inhibition of human SNB19 cells after 48 hrs; conditions: SNB-19, 48 h
Procedure, shortened: (§2)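 NCI 60-line screen: cells in RPMI 1640 with 5% FBS and 2 mM L-glutamine, plated at 5000–40000 cells/well, grown 24 h (37 °C, 5% CO₂), then exposed to five 10-fold or ½-log dilutions (DMSO stock) for 48 h. Fixed with TCA (final 10% for adherent cells, 16% for suspension cells), then SRB stained with absorbance at 515 nm. GI50 from percentage growth relative to time-zero and control wells.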

SK-MEL-5 = experiment: Growth inhibition of human SK-MEL5 cells after 48 hrs; conditions: SK-MEL-5, 48 h; procedure, shortened: as §1
ACHN = experiment: Growth inhibition of human ACHN cells after 48 hrs; procedure, shortened: as §1
HCT-116 = experiment: Growth inhibition of human HCT116 cells after 48 hrs; conditions: HCT-116, 48 h; procedure, shortened: as §1
KM12 = experiment: Growth inhibition of human KM12 cells after 48 hrs; conditions: KM12, 48 h; procedure, shortened: as §1
EKVX = experiment: Growth inhibition of human EKVX cells after 48 hrs; procedure, shortened: as §1
T47D = experiment: Growth inhibition of human T47D cells after 48 hrs; procedure, shortened: as §2
DU-145 = experiment: Growth inhibition of human DU145 cells after 48 hrs; conditions: DU-145, 48 h; procedure, shortened: as §1
MOLT-4 = experiment: Growth inhibition of human MOLT4 cells after 48 hrs; conditions: MOLT-4, 48 h; procedure, shortened: as §1
RXF 393 = experiment: Growth inhibition of human RXF393 cells after 48 hrs; conditions: RXF 393, 48 h; procedure, shortened: as §1
U-251 = experiment: Growth inhibition of human U251 cells after 48 hrs; conditions: U-251, 48 h; procedure, shortened: as §2
NCI-H460 = experiment: Growth inhibition of human NCI-H460 cells after 48 hrs; conditions: NCI-H460, 48 h; procedure, shortened: as §1
RPMI-8226 = experiment: Growth inhibition of human RPMI8226 cells after 48 hrs; conditions: RPMI-8226, 48 h; procedure, shortened: as §1
COLO 205 = experiment: Growth inhibition of human COLO205 cells after 48 hrs; conditions: COLO 205, 48 h; procedure, shortened: as §1
OVCAR-8 = experiment: Growth inhibition of human OVCAR8 cells after 48 hrs; conditions: OVCAR-8, 48 h; procedure, shortened: as §1
SF-539 = experiment: Growth inhibition of human SF539 cells after 48 hrs; conditions: SF-539, 48 h; procedure, shortened: as §1
M14 = experiment: Growth inhibition of human M14 cells after 48 hrs; conditions: M14, 48 h; procedure, shortened: as §1
MCF7 = experiment: Growth inhibition of human MCF7 cells after 48 hrs; conditions: MCF7, 48 h; procedure, shortened: as §1
NCI-H322M = experiment: Growth inhibition of human NCI-H322M cells after 48 hrs; procedure, shortened: as §1
SK-MEL-28 = experiment: Growth inhibition of human SK-MEL28 cells after 48 hrs; conditions: SK-MEL-28, 48 h; procedure, shortened: as §1
NCI-H23 = experiment: Growth inhibition of human NCI-H23 cells after 48 hrs; procedure, shortened: as §1
SNB-75 = experiment: Growth inhibition of human SNB75 cells after 48 hrs; conditions: SNB-75, 48 h; procedure, shortened: as §2
OVCAR-4 = experiment: Growth inhibition of human OVCAR4 cells after 48 hrs; conditions: OVCAR-4, 48 h; procedure, shortened: as §1
HCC 2998 = experiment: Growth inhibition of human HCC2998 cells after 48 hrs; conditions: HCC 2998, 48 h; procedure, shortened: as §1
SF-268 = experiment: Growth inhibition of human SF268 cells after 48 hrs; conditions: SF-268, 48 h; procedure, shortened: as §1
CCRF-CEM = experiment: Growth inhibition of human CCRF-CEM cells after 48 hrs; procedure, shortened: as §1
SW-620 = experiment: Growth inhibition of human SW620 cells after 48 hrs; conditions: SW-620, 48 h; procedure, shortened: as §2
HOP-62 = experiment: Growth inhibition of human HOP62 cells after 48 hrs; conditions: HOP-62, 48 h; procedure, shortened: as §1
Malme-3M = experiment: Growth inhibition of human MALME3M cells after 48 hrs; procedure, shortened: as §1
OVCAR-3 = experiment: Growth inhibition of human OVCAR-3 cells after 48 hrs; conditions: OVCAR-3, 48 h; procedure, shortened: as §1
[2] = read-out: Log LC50 (the source's name) (converted)

For `Cn1c2ccccc2c2c(=O)n(CCCC(=O)NCCc3c[nH]cn3)c3c(-c4ccccc4)nnn3c21`, the GI50 (A498) was 7.59 µM, the CC50 (A498; [2]) was 30.9 µM and the TGI (A498; read-out: pTGI (converted)) was 15.1 µM. The GI50 [1] was 10.5 µM, the LC50 (50% lethal concentration) [1] was 49 µM and the TGI ([1]; read-out: pTGI (converted)) was 22.4 µM. The GI50 (SNB-19) was 11.7 µM, the LC50 (SNB-19) was 49 µM and the TGI (SNB-19; read-out: pTGI (converted)) was 24 µM. For the same molecule, the GI50 (SK-MEL-5) was 9.12 µM, the LC50 (SK-MEL-5) was 32.4 µM and the TGI (SK-MEL-5; read-out: pTGI (converted)) was 17 µM. It also gave a GI50 (ACHN) of 9.77 µM, an LC50 (ACHN) of 33.1 µM and a TGI (ACHN; read-out: pTGI (converted)) of 17.8 µM. For the same molecule, the GI50 (HCT-116) was 5.89 µM, the LC50 (HCT-116) was 32.4 µM and the TGI (HCT-116; read-out: pTGI (converted)) was 13.8 µM. It also gave a GI50 (KM12) of 8.13 µM, an LC50 (KM12) of 35.5 µM and a TGI (KM12; read-out: pTGI (converted)) of 17 µM. For the same molecule, the GI50 (EKVX) was 10 µM, the LC50 (EKVX) was over 50.1 µM and the TGI (EKVX; read-out: pTGI (converted)) was 24 µM. For the same molecule, the GI50 (T47D) was 10.5 µM, the CC50 (T47D; [2]) was over 50.1 µM and the TGI (T47D; read-out: pTGI (converted)) was 25.1 µM. The GI50 (DU-145) was 6.92 µM, the LC50 (DU-145) was 27.5 µM and the TGI (DU-145; read-out: pTGI (converted)) was 13.8 µM. It also gave a GI50 (MOLT-4) of 3.98 µM, an LC50 (MOLT-4) of over 50.1 µM and a TGI (MOLT-4; read-out: pTGI (converted)) of 21.4 µM. For the same molecule, the GI50 (RXF 393) was 7.41 µM, the LC50 (RXF 393) was 44.7 µM and the TGI (RXF 393; read-out: pTGI (converted)) was 18.2 µM. The GI50 (U-251) was 9.55 µM, the LC50 (U-251) was 36.3 µM and the TGI (U-251; read-out: pTGI (converted)) was 18.6 µM. It also gave a GI50 (NCI-H460) of 11 µM, an LC50 (NCI-H460) of over 50.1 µM and a TGI (NCI-H460; read-out: pTGI (converted)) of 24.5 µM. For the same molecule, the GI50 (RPMI-8226) was 10.5 µM, the LC50 (RPMI-8226) was over 50.1 µM and the TGI (RPMI-8226; read-out: pTGI (converted)) was 28.8 µM. It also gave a GI50 (COLO 205) of 8.51 µM, an LC50 (COLO 205) of 44.7 µM and a TGI (COLO 205; read-out: pTGI (converted)) of 19.5 µM. The GI50 (OVCAR-8) was 10 µM, the LC50 (OVCAR-8) was 42.7 µM and the TGI (OVCAR-8; read-out: pTGI (converted)) was 20.9 µM. For the same molecule, the GI50 (SF-539) was 9.33 µM, the LC50 (concentration killing 50% of cells) (SF-539) was 31.6 µM and the TGI (SF-539; read-out: pTGI (converted)) was 17.4 µM. It also gave a GI50 (M14) of 12 µM, an LC50 (M14) of 49 µM and a TGI (M14; read-out: pTGI (converted)) of 24.5 µM. It also gave a GI50 (MCF7) of 12.9 µM, an LC50 (MCF7) of over 50.1 µM and a TGI (MCF7; read-out: pTGI (converted)) of 30.2 µM. It also gave a GI50 (NCI-H322M) of 11 µM, an LC50 (NCI-H322M) of over 50.1 µM and a TGI (NCI-H322M; read-out: pTGI (converted)) of 29.5 µM. For the same molecule, the GI50 (SK-MEL-28) was 8.91 µM, the LC50 (SK-MEL-28) was 32.4 µM and the TGI (SK-MEL-28; read-out: pTGI (converted)) was 17 µM. For the same molecule, the TGI (NCI-H23; Homo sapiens, NCI-H23, 48 h, read-out: pTGI (converted)) was 46.8 µM, the CC50 (NCI-H23; [2]) was 13.2 µM and the GI50 (SNB-75) was 10.5 µM. For the same molecule, the LC50 (SNB-75) was 33.1 µM, the TGI (SNB-75; read-out: pTGI (converted)) was 18.6 µM and the GI50 (OVCAR-4) was 10.2 µM. For the same molecule, the LC50 (OVCAR-4) was 41.7 µM, the TGI (OVCAR-4; read-out: pTGI (converted)) was 20.4 µM and the GI50 (HCC 2998) was 9.55 µM. The LC50 (HCC 2998) was 40.7 µM, the TGI (HCC 2998; read-out: pTGI (converted)) was 20 µM and the GI50 (SF-268) was 11.7 µM. It also gave a CC50 (SF-268; [2]) of over 50.1 µM, a TGI (SF-268; read-out: pTGI (converted)) of 31.6 µM and a GI50 (CCRF-CEM) of 1.51 µM. The LC50 (CCRF-CEM) was over 50.1 µM, the TGI (CCRF-CEM; read-out: pTGI (converted)) was over 50.1 µM and the GI50 (SW-620) was 12.9 µM. The LC50 (lethal concentration, 50% cell kill) (SW-620) was over 50.1 µM, the TGI (SW-620; read-out: pTGI (converted)) was 30.2 µM and the GI50 (HOP-62) was 7.59 µM. For the same molecule, the LC50 (HOP-62) was 37.2 µM, the TGI (HOP-62; read-out: pTGI (converted)) was 17 µM and the GI50 (Malme-3M) was 7.59 µM. For the same molecule, the LC50 (Malme-3M) was 37.2 µM, the TGI (Malme-3M; read-out: pTGI (converted)) was 16.6 µM and the GI50 (OVCAR-3) was 8.32 µM. The LC50 (OVCAR-3) was 31.6 µM and the TGI (OVCAR-3; read-out: pTGI (converted)) was 16.2 µM.
